Reference: ChEMBL document CHEMBL4706544, “Discovery of 2-oxy-2-phenylacetic acid substituted naphthalene sulfonamide derivatives as potent KEAP1-NRF2 protein-protein interaction inhibitors for inflammatory conditions” (Eur J Med Chem, 2020)
Activity calls are given as the source filed them. The rule behind the calls is not given here.

What was measured:
Keap1/Nrf2 = Keap1/Nrf2 (Homo sapiens, UniProt Q14145)
Cytochrome P450 2C9 = Cytochrome P450 2C9 (Homo sapiens, UniProt P11712); assay: Inhibition of CYP2C9 in human liver microsomes preincubated for 10 mins followed by NADPH addition by LC-MS/MS analysis; format: ADME
Cytochrome P450 2C19 = Cytochrome P450 2C19 (Homo sapiens, UniProt P33261); assay: Inhibition of CYP2C19 in human liver microsomes preincubated for 10 mins followed by NADPH addition by LC-MS/MS analysis; format: ADME
RAW264.7 [1] = assay: Antioxidant activity in LPS-induced mouse RAW264.7 cells assessed as restoration of SOD activity at 10 uM […]; format: functional, cell-based
[2] = Half life in Sprague-Dawley rat at 1 mg/kg, iv by LC-MS/MS analysis; format: ADME, organism-based; settings: in vivo
Outline: (§1)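 Six male SD rats (180–220 g) received 1 mg/kg IV in normal saline with cosolvent. Plasma was obtained by centrifugation at 4 °C and 2000 rpm for 10 min, stored near −80 °C, and analysed by LC-MS/MS.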

RAW264.7 [3] = assay: Antioxidant activity in mouse RAW264.7 cells assessed as reversal in LPS-induced increase of MPO activity measured after 12 hrs; format: functional, cell-based
Outline: (§2)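 RAW 264.7 cells were pretreated with LPS 1 µg/mL for 6 h, then exposed to compound (1 or 10 µM) for a further 12 h. SOD activity (WST-8 kit), GSH-Px activity, MPO activity and the GSH/GSSG ratio were measured with commercial kits per the manufacturer's protocols. Data are mean ± SEM, n = 3 independent observations, one-way ANOVA.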

RAW264.7 [4] = assay: Antioxidant activity in LPS-induced mouse RAW264.7 cells assessed as restoration of GSH to GSSG ratio at 10 uM measured after 12 hrs; format: functional, cell-based
Outline: as §2

RAW264.7 [5] = assay: Antioxidant activity in mouse RAW264.7 cells assessed as inhibition of LPS-induced ROS generation at 10 uM measured after 12 hrs by CH2DCF-DA staining based fluorescence microscopic analysis; format: functional, cell-based
Outline: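 RAW 264.7 cells were pretreated with LPS 1 µg/mL for 6 h, then given compound for 12 h. Cells were washed with PBS and stained with 10 µM c-H2DCF-DA for 20 min at 37 °C in the dark. ROS was imaged by live-cell fluorescence microscopy and quantified as mean fluorescence intensity. n = 3 independent observations, mean ± SEM.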

[6] = Apparent volume of distribution during terminal phase in Sprague-Dawley rat at 1 mg/kg, iv by LC-MS/MS analysis; format: ADME, organism-based; settings: in vivo
Outline: as §1

[7] = Intrinsic clearance in CD-1 rat liver microsomes preincubated for 5 mins followed by NADPH addition and measured after 45 mins by LC-MS/MS analysis; format: ADME, Microsome; settings: time 50 min
Outline: (§3)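 CD-1 male rat liver microsomes in PBS were shaken 10 min at 37 °C, then DMSO compound solution (0.1 mM) was added. Plates were preincubated 5 min at 37 °C before NADPH was added to start the reaction; the 0-min samples were quenched with acetonitrile first. Ice-cold acetonitrile stopped reactions at 5, 15, 30 and 45 min. Clozapine was the reference; supernatants were analysed by LC-MS/MS.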

Mus musculus [8] = assay: Antiinflammatory activity in ip dosed LPS-induced C57BL/6 mouse model assessed as reduction in IL1beta production treated for 3 days measured 24 hrs post last dose by ELISA; format: functional, organism-based; settings: time 4.0 day
Outline: (§4)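 Female C57BL/6 mice (20 ± 2 g) got LPS 300 µg/kg IP, then 4 h later IP test compound (500 µL) daily for 3 days. Groups were saline control (n=3), LPS (n=8), LPS + 10 or 40 mg/kg (n=8 each) and LPS + dexamethasone 10 mg/kg IP (n=8). Sera were taken 24 h after the last dose, and IFN-γ, IL-1β, IL-6 and TNF-α were measured by ELISA kits.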

Mus musculus [9] = assay: Antiinflammatory activity in ip dosed LPS-induced C57BL/6 mouse model assessed as reduction in TNFalpha production treated for 3 days measured 24 hrs post last dose by ELISA; format: functional, organism-based; settings: time 4.0 day
Outline: as §4

[10] = Cmax in Sprague-Dawley rat at 1 mg/kg, iv by LC-MS/MS analysis; format: ADME, organism-based; design: route intravenous, dose 1 mg/kg; settings: in vivo
Outline: as §1

Cytochrome P450 1A2 = target: T1, Cytochrome P450 1A2 (Homo sapiens, UniProt P05177); assay: Inhibition of CYP1A2 in human liver microsomes preincubated for 10 mins followed by NADPH addition by LC-MS/MS analysis; format: ADME
T1 sequence (P05177 whole entry): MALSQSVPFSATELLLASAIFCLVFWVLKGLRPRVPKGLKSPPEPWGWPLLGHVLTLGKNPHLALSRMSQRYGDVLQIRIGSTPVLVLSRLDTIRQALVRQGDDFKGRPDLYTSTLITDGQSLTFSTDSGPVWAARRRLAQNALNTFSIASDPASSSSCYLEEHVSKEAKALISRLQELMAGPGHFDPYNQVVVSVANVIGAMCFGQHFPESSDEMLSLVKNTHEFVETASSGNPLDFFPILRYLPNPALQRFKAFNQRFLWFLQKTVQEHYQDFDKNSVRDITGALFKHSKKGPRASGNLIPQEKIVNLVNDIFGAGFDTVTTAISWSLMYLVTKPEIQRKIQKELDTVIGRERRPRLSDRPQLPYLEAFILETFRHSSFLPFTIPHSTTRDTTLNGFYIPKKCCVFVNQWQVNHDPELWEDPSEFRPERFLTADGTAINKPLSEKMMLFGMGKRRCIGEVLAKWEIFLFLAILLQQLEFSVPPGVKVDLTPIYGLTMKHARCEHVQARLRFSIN

Cytochrome P450 2D6 = Cytochrome P450 2D6 (Homo sapiens, UniProt P10635); assay: Inhibition of CYP2D6 in human liver microsomes preincubated for 10 mins followed by NADPH addition by LC-MS/MS analysis; format: ADME
[11] = AUC (0 to infinity) in Sprague-Dawley rat at 1 mg/kg, iv by LC-MS/MS analysis; format: ADME, organism-based; design: dose 1 mg/kg, route intravenous, time infinity; settings: in vivo
RAW264.7 [12] = assay: Antioxidant activity in LPS-induced mouse RAW264.7 cells assessed as restoration of GSH-Px activity at 10 uM measured after 12 hrs; format: functional, cell-based
Outline: as §2

Mus musculus [13] = assay: Antiinflammatory activity in ip dosed LPS-induced C57BL/6 mouse model assessed as reduction in IL6 production treated for 3 days measured 24 hrs post last dose by ELISA; format: functional, organism-based; settings: time 4.0 day
Outline: as §4

[14] = Hepatic clearance in CD-1 rat liver microsomes preincubated for 5 mins followed by NADPH addition and measured after 45 mins by LC-MS/MS analysis; format: ADME, Microsome
Outline: as §3

[15] = AUC (0 to t) in Sprague-Dawley rat at 1 mg/kg, iv by LC-MS/MS analysis; format: ADME, organism-based; settings: in vivo
Cytochrome P450 3A4 = Cytochrome P450 3A4 (Homo sapiens, UniProt P08684); assay: Inhibition of CYP3A4 in human liver microsomes preincubated for 10 mins followed by NADPH addition by LC-MS/MS analysis; format: ADME
Mus musculus [16] = assay: Antiinflammatory activity in ip dosed LPS-induced C57BL/6 mouse model assessed as reduction in IFNgamma production treated for 3 days measured 24 hrs post last dose by ELISA; format: functional, organism-based; settings: time 4.0 day
Outline: as §4

[17] = Half life in CD-1 rat liver microsomes preincubated for 5 mins followed by NADPH addition and measured after 45 mins by LC-MS/MS analysis; format: ADME, Microsome; settings: time 50 min
Outline: as §3

Mus musculus [18] = assay: Antiinflammatory activity in LPS-induced C57BL/6 mouse model assessed as reduction in IL1beta production at 10 mg/kg, ip treated for 3 days measured 24 hrs post last dose by ELISA; format: functional, organism-based; settings: time 4.0 day
Outline: as §4

Mus musculus [19] = assay: Antiinflammatory activity in LPS-induced C57BL/6 mouse model assessed as reduction in TNFalpha production at 10 mg/kg, ip treated for 3 days measured 24 hrs post last dose by ELISA; format: functional, organism-based; settings: time 4.0 day
Outline: as §4

Mus musculus [20] = assay: Antiinflammatory activity in LPS-induced C57BL/6 mouse model assessed as reduction in IL6 production at 10 mg/kg, ip treated for 3 days measured 24 hrs post last dose by ELISA; format: functional, organism-based; settings: time 4.0 day
Outline: as §4

Mus musculus [21] = assay: Antiinflammatory activity in LPS-induced C57BL/6 mouse model assessed as reduction in IFNgamma production at 10 mg/kg, ip treated for 3 days measured 24 hrs post last dose by ELISA; format: functional, organism-based; settings: time 4.0 day
Outline: as §4

Chain of Keap1/Nrf2 (Q16236 whole entry): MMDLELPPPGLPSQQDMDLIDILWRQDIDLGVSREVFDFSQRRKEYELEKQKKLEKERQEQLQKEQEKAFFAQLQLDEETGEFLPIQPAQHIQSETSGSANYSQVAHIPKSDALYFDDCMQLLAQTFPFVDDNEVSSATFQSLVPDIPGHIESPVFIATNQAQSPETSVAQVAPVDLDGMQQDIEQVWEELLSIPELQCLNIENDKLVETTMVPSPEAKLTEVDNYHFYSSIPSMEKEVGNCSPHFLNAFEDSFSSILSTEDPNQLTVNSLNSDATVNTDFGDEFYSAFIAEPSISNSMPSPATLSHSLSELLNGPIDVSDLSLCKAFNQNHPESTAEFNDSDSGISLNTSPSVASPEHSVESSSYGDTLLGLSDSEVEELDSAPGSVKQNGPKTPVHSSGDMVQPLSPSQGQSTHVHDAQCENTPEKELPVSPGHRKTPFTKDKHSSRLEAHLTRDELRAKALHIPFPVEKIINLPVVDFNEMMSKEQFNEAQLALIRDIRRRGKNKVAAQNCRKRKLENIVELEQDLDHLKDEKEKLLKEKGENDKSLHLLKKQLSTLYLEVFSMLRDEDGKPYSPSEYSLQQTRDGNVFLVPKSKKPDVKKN
Chain of Keap1/Nrf2 (Q14145 whole entry): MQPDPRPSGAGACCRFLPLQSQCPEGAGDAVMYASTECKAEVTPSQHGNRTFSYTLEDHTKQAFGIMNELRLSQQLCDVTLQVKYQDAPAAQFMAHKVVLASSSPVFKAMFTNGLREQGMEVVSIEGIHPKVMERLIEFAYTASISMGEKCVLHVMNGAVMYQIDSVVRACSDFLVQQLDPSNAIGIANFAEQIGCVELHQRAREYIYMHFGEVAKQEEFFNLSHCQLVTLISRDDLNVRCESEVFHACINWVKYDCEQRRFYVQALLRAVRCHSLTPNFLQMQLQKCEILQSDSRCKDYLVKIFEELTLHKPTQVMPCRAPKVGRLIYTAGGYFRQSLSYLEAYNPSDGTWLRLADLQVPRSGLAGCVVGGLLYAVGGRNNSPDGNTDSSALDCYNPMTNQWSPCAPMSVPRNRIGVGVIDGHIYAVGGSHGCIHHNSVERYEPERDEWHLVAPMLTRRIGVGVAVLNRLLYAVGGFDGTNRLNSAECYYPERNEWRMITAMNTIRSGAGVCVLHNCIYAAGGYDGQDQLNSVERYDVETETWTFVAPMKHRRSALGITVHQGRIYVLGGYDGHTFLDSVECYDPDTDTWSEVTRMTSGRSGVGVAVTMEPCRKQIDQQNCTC
Chain of Cytochrome P450 3A4 (P08684 whole entry): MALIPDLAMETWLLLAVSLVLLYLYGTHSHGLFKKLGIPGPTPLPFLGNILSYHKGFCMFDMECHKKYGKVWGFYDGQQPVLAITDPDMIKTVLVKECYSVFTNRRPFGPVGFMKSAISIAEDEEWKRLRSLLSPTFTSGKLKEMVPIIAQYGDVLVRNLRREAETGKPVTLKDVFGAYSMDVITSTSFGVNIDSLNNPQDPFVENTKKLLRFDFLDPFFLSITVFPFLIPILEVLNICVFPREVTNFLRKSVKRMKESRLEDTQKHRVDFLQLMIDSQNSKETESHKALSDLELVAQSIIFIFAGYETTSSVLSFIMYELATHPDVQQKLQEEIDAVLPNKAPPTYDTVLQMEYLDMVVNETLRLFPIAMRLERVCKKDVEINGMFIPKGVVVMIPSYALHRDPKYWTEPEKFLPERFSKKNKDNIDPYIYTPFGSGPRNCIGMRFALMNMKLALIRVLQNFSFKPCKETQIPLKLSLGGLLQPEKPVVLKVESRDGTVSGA
Chain of Cytochrome P450 2C9 (P11712 whole entry): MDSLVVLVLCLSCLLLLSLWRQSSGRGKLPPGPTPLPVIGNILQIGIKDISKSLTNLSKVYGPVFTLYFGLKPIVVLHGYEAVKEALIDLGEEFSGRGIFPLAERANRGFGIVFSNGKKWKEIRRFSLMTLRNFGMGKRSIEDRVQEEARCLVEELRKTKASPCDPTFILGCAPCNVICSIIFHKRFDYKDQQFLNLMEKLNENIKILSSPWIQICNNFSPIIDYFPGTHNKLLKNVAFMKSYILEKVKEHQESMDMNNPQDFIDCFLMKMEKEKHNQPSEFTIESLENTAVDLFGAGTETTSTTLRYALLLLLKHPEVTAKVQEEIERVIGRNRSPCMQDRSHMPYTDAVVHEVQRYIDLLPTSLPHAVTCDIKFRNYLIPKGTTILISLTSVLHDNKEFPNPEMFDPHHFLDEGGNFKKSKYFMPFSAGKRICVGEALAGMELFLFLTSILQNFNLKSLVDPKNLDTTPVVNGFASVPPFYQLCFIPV
Chain of Cytochrome P450 2C19 (P33261 whole entry): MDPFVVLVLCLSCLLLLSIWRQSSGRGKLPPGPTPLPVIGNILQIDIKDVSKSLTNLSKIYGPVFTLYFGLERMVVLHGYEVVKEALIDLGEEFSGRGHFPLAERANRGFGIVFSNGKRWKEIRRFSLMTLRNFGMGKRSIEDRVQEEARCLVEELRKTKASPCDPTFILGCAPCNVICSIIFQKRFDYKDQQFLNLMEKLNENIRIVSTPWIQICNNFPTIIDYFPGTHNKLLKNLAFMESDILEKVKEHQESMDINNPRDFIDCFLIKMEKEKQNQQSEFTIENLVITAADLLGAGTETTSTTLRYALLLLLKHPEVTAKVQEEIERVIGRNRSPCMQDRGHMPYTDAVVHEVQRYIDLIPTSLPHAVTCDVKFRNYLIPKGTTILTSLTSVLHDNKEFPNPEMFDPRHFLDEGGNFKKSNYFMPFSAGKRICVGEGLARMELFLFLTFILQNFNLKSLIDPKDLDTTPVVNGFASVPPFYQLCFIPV
Chain of Cytochrome P450 2D6 (P10635 whole entry): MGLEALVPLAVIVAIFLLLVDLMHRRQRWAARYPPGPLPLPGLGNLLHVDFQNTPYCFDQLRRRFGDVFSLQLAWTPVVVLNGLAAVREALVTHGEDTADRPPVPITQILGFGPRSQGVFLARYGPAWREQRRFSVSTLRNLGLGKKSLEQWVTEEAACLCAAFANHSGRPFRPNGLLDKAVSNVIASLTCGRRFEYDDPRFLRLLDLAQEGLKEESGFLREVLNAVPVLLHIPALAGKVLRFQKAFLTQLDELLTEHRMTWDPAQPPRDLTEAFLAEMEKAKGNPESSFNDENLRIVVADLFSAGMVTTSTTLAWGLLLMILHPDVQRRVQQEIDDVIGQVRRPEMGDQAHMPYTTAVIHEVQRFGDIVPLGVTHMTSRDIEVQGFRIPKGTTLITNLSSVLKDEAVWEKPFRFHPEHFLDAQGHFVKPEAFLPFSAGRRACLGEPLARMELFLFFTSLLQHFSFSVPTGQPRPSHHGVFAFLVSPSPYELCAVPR

## NC(=O)c1ccc(S(=O)(=O)N(CC(=O)O)c2ccc(OC(C(=O)O)c3ccccc3)c3ccccc23)cc1 (configuration not stated)
Keap1/Nrf2
  IC50: 2.69 µM

## O=C(O)CN(c1ccc(OC(C(=O)O)c2ccccc2)c2ccccc12)S(=O)(=O)c1ccc(Cl)cc1 (configuration not stated)
Keap1/Nrf2
  IC50: 7.64 µM

## O=C(O)CN(c1ccc(OC(C(=O)O)c2ccccc2)c2ccccc12)S(=O)(=O)c1ccccc1 (configuration not stated)
Keap1/Nrf2
  IC50: 17.8 µM

## Cc1cc(C)c(S(=O)(=O)N(CC(=O)O)c2ccc(OC(C(=O)O)c3ccc(Br)cc3)c3ccccc23)c(C)c1 (configuration not stated)
Keap1/Nrf2
  IC50: 0.43 µM

## CC(=O)Nc1ccc(C(Oc2ccc(N(CC(=O)O)S(=O)(=O)c3c(C)cc(C)cc3C)c3ccccc23)C(=O)O)cc1 (configuration not stated)
Keap1/Nrf2
  IC50: 0.98 µM

## Cc1cc(C)c(S(=O)(=O)N(CC(=O)O)c2ccc(OC(C(=O)O)c3ccc(F)cc3)c3ccccc23)c(C)c1 (configuration not stated)
Keap1/Nrf2
  IC50: 0.17 µM

## Cc1cc(C)c(S(=O)(=O)N(CC(=O)O)c2ccc(OC(C(=O)O)c3ccc(OC(C)C)cc3)c3ccccc23)c(C)c1 (configuration not stated)
Keap1/Nrf2
  IC50: 0.5 µM

## O=C(O)CN(c1ccc(OC(C(=O)O)c2ccccc2)c2ccccc12)S(=O)(=O)c1ccc(Br)cc1 (configuration not stated)
Keap1/Nrf2
  IC50: 2.97 µM

## Cc1cc(C)c(S(=O)(=O)N(CC(=O)O)c2ccc(OC(C(=O)O)c3ccc(O)cc3)c3ccccc23)c(C)c1 (configuration not stated)
Keap1/Nrf2
  IC50: 0.16 µM

## Cc1cc(C)c(S(=O)(=O)N(CC(=O)O)c2ccc(OC(C(=O)O)c3ccc(Cl)cc3)c3ccccc23)c(C)c1 (configuration not stated)
Keap1/Nrf2
  IC50: 0.19 µM

## COc1ccc(C(Oc2ccc(N(CC(=O)O)S(=O)(=O)c3c(C)cc(C)cc3C)c3ccccc23)C(=O)O)cc1 (configuration not stated)
Cytochrome P450 2C9
  IC50: > 10 µM
Cytochrome P450 2C19
  IC50: > 10 µM
RAW264.7 [1]
  Activity: Active
[2]
  t1/2: 1.72 h
RAW264.7 [3]
  Activity: Dose-dependent effect
RAW264.7 [4]
  Activity: Active
RAW264.7 [5]
  inhibition: Dose-dependent effect
[6]
  Vz/F: 0.953 L/kg
[7]
  CLint at […]: 1.57 µL/min/mg
Mus musculus [8]
  Activity: Dose-dependent effect
Mus musculus [9]
  Activity: Dose-dependent effect
[10]
  Cmax: 15100 ng/mL
Cytochrome P450 1A2
  IC50: > 10 µM
Cytochrome P450 2D6
  IC50: > 10 µM
[11]
  AUC: 2649 ng·h/mL
RAW264.7 [12]
  Activity: Active
Mus musculus [13]
  Activity: Dose-dependent effect
[14]
  CLhep predicted at […]: 2.69 mL/min/kg
[15]
  AUC(0-t): 2550 ng·h/mL
Cytochrome P450 3A4
  IC50: > 10 µM
Mus musculus [16]
  Activity: Dose-dependent effect
[17]
  half-life at […]: 10.5 h

## Cc1cc(C)c(S(=O)(=O)N(CC(=O)O)c2ccc(OC(C(=O)O)c3ccc(C(C)(C)C)cc3)c3ccccc23)c(C)c1 (configuration not stated)
Keap1/Nrf2
  IC50: 19 µM

## Cc1ccc(S(=O)(=O)N(CC(=O)O)c2ccc(OC(C(=O)O)c3ccccc3)c3ccccc23)cc1 (configuration not stated)
Keap1/Nrf2
  IC50: 2.69 µM

## O=C(O)CN(c1ccc(OC(C(=O)O)c2ccccc2)c2ccccc12)S(=O)(=O)c1cccc2ccccc12 (configuration not stated)
Keap1/Nrf2
  IC50: 0.78 µM

## C[C@@H]1C[C@H]2[C@@H]3CCC4=CC(=O)C=C[C@]4(C)[C@@]3(F)[C@@H](O)C[C@]2(C)[C@@]1(O)C(=O)CO
Mus musculus [18]
  Activity: Active
Mus musculus [19]
  Activity: Active
Mus musculus [20]
  Activity: Active
Mus musculus [21]
  Activity: Active

## Cc1cc(C)c(S(=O)(=O)N(CC(=O)O)c2ccc(OC(C(=O)O)c3ccc(C(F)(F)F)cc3)c3ccccc23)c(C)c1 (configuration not stated)
Keap1/Nrf2
  IC50: 1.19 µM

## O=C(O)CN(c1ccc(OC(C(=O)O)c2ccccc2)c2ccccc12)S(=O)(=O)c1ccc(OC(F)(F)F)cc1 (configuration not stated)
Keap1/Nrf2
  IC50: 5.84 µM

## CCOc1ccc(C(Oc2ccc(N(CC(=O)O)S(=O)(=O)c3c(C)cc(C)cc3C)c3ccccc23)C(=O)O)cc1 (configuration not stated)
Keap1/Nrf2
  IC50: 0.15 µM
